MPTP inh: mitochondrial permeability transition pore inhibitors, primary screen, biochemical, isolated mouse mitochondria, absorbance; Ca2+ swelling absorbance, 30 min; inhibition, % at 10 µM; 1.4% of 360,000 active; AID 602449, 2012;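 active = inhibition of 50% or more, scaled per plate between neutral and stimulator controls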
NR3A LBD binder: binders of NR3A ligand-binding domain, primary screen, biophysical, differential scanning fluorimetry, uHTS; Tm shift relative to glycine control, % at 25 µM; Glutamate receptor ionotropic, NMDA 3A (GRIN3A) ligand-binding domain; AID 1259313, 2017; 2.5% of 340,000 active; NR3A LBD differential scanning fluorimetry, Tm shift; 0% = protein alone, 100% = glycine-bound protein;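 active = melting temperature shift of at least 10% of the positive control shift, at one fixed dose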
UPR CHOP act: activators of apoptotic CHOP UPR arm, primary screen, cell-based, CHO-CHOP luciferase reporter, luminescence, uHTS. UPR activation; percent of tunicamycin response over DMSO baseline. activation, % at 10 µM. 0.34% of 330,000 active. AID 449763, 2010;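 active = at 10 µM dose, activation of 40% or more, normalized to positive control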
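Assay system: CHO cells with stable CHOP pathway luciferase reporter; Buffer or medium: F12 plus 10% serum; Times: 16-18 h cell attachment, then 6 h compound exposure, 37 °C; Signal: luciferase luminescence; Read-out basis: percent activation relative to tunicamycin control; Control set: tunicamycin high control, DMSO low control.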
aDG glyco up: activators of alpha-DG glycosylation, primary screen, uHTS, Pro5-aDG cells, AlphaScreen. activation, % at 10 µM. 0.22% of 360,000 active. alpha-DG glycosylation AlphaScreen (IIH6); 0% Pro5, 100% B10-LARGE cell signal. AID 624168, 2012;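 active = activation of at least 8% versus controls, or a plate z-score of at least 8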;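 note: Pro5 are CHO cells carrying HIG-tagged alpha-DG that lacks glycosylation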
CHOP inh: inhibitors of CHOP promoter induction, primary screen, cell-based, unfolded protein response, luciferase reporter | AID 2732, 2010 | 3.8% of 220,000 active | inhibition, % at 10 µM | CHO-K1 CHOP-promoter luciferase, tunicamycin-induced, 15-18 h;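 active = compounds that reduced the stress-induced luciferase reporter signal by more than about 70% of percent inhibition, limit read from the data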
XBP1 UPR activ: activators of adaptive XBP1 UPR arm, primary screen, cell-based, CHO-XBP1 luciferase reporter, luminescence, uHTS | IRE1-XBP1 UPR activation; percent of tunicamycin response, DMSO as zero | activation, % at 20 µM | 0.33% of 330,000 active | AID 463104, 2010;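 active = versus positive control, 20 µM dose yields 30% or more activation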
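assay system = CHO-XBP1 luciferase reporter cells | amount = 1000 cells/well | buffer or medium = F12 plus 10% FBS | compound dosing = single point, 20 µM final compound, 1% DMSO | incubation = 16-18 h cell attachment at 37 °C, then 6 h compound exposure | detection = Steady-Glo luminescence read | controls = tunicamycin 10 µg/mL and vehicle-only wells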
Hits are given with their value; – = inactive; · = no result given. A selection: hits, their analogues and other compounds. The true share with any hit is near 5.6%.

SMILES | MPTP inh | NR3A LBD binder | UPR CHOP act | aDG glyco up | CHOP inh | XBP1 UPR activ
Cc1c([N+](=O)[O-])cc(C(=O)Nc2ccc(Cc3ccncc3)cc2)cc1[N+](=O)[O-] | – | – | – | – | 77 | –
COC(=O)C[C@@H]1CC[C@@H](NC(=O)Nc2cc(F)ccc2F)[C@@H](CO)O1 | – | · | · | – | · | ·
COc1ccc(/C=N\NS(=O)(=O)c2ccc(Br)cc2)cc1COc1ccccc1[N+](=O)[O-] | – | 25 | – | – | – | –
COc1ccccc1CN1CCNC(=O)C1CC(=O)NCc1cn(C)nc1C (stereo not given) | – | – | – | – | – | –
Cc1nn(Cc2ccc(Cl)cc2Cl)c(Cl)c1/C=C/C(=O)OCC(=O)NCC(F)(F)F | – | – | – | – | 77 | –
N#Cc1ccc(N=c2ssnc2Cl)cc1 | – | 23 | – | – | 86 | –
Cn1ccc2c(-c3cccc(C=O)c3)cc3c(c21)C1CCC3O1 (stereo not given) | – | · | · | – | · | ·
O=C(CSc1nc2ccc(Cl)cc2[nH]1)NCc1ccco1 | – | – | – | – | – | –
Cc1nc(-c2ccc(C(=O)Nc3ccc(F)cc3)cc2)cs1 | – | 11 | – | – | – | –
COc1cc2c(cc1OC)C1Cc3ccc(OC)c(OC)c3C[N+]1([O-])CC2 (stereo not given) | – | – | – | – | – | –
CC1CC(C)CN(CCCNC(=O)C2CCCN(S(=O)(=O)N3CC(C)CC(C)C3)C2)C1 (stereo not given) | – | – | – | – | · | –
CC(=O)N1c2ccc(S(=O)(=O)NCC3CCC(C(=O)N4CC(C)CC(C)C4)CC3)cc2CC1C (stereo not given) | – | – | – | – | · | –
CN(C(=O)c1cncc(Br)c1)C1C2CC3CC(C2)CC1C3 (stereo not given) | – | – | – | – | · | –
CC(=O)c1ccc(NC(=O)NC2CC(=O)N(c3ccc4c(c3)OCCO4)C2)cc1 (stereo not given) | – | 14 | – | – | · | –
O=C(CSc1nnc(-c2ccc(O)cc2)o1)Nc1cccc(O)c1 | – | 18 | – | – | · | –
Cc1nc2ccc(NC(=O)c3ccc(C)c(S(=O)(=O)N4CCOCC4)c3)cc2s1 | – | 13 | – | – | · | –
Cc1cccc(N2C(=O)/C(=C/c3cccnc3)SC2=S)c1 | – | – | – | – | – | –
CCCCNc1nc2c(S(=O)(=O)c3ccccc3)nnn2c2ccccc12 | – | 15 | – | – | – | –
Cc1ccc(C(=O)NC(=S)Nc2cccc(NC(=O)c3ccccc3Cl)c2)cc1[N+](=O)[O-] | – | – | – | – | – | –
O=C(Nc1nc2ccccc2s1)c1ccc(N2CCCCC2)c([N+](=O)[O-])c1 | – | – | – | – | 79 | –
CCCCNc1nnc(SCC(=O)c2c[nH]c3ccccc23)s1 | – | – | – | – | – | –
COc1cccc(C(=O)NCC2CCCN(C(=O)Cc3cccc(C)c3)C2)c1OC (stereo not given) | – | · | · | – | · | ·
COc1ccc(C(=O)Nc2ccc(NC(=O)c3cccc(OC)c3)cn2)cc1 | – | 38 | – | – | · | –
COc1ccc2c(/C=N/Nc3ccc(C(=O)O)cc3)c[nH]c2c1 | – | – | – | – | · | –
C=CCc1cccc(/C=N/NC(=O)CNc2cccc3ccccc23)c1O | – | 30 | – | – | – | –
SMILES | MPTP inh | NR3A LBD binder | UPR CHOP act | aDG glyco up | CHOP inh | XBP1 UPR activ
CC(NS(=O)(=O)c1cc2c3c(c1)CCC(=O)N3CCC2)c1ccccc1 (stereo not given) | – | – | – | – | · | –
CC(=O)c1nn(-c2cccc(Br)c2)cc1C(=O)c1ccc(Br)cc1 | – | – | – | – | 78 | –
COc1ccc2[nH]cc(CCNC(=O)Nc3ccccc3)c2c1 | – | – | – | – | · | –
Cc1ccc(-n2nc3c(c2NC(=O)c2ccc4c(c2)OCO4)CS(=O)C3)c(C)c1 (stereo not given) | – | – | – | – | · | –
C=CCNc1nc(NCCOc2ccccc2Cl)c2sc(-c3ccccc3)cc2n1 | – | · | · | – | · | ·
FC(F)Oc1ccc(NC(=S)Nc2ccc3cn[nH]c3c2)cc1 | – | 16.6 | – | – | – | –
C=CCNC(=O)c1onc(CSc2cccc(Cl)c2)c1C(=O)O | – | – | – | – | – | –
CCOC(=O)N1C(=O)NC(=O)C1c1ccc(OC)cc1 (stereo not given) | – | – | · | – | · | ·
CS(=O)(=O)N(CC(=O)Nc1ccccc1Sc1ccccc1)c1cccc(Br)c1 | – | – | – | – | 77 | –
Cc1ccccc1N1CCN(C2CCCN(C(=O)c3cn4cccc(C)c4n3)C2)CC1 (stereo not given) | – | – | – | – | · | –
COc1ccc2c(CCNC(=O)Nc3ccccc3)c[nH]c2c1 | – | – | – | – | – | –
O=C(Cn1nnc(-c2ccccc2NC(=O)c2ccco2)n1)Nc1ccccc1 | – | – | – | – | 85.3 | –
NC(=O)c1ccccc1NC(=O)Nc1ccc(F)c(Cl)c1 | – | 33 | – | – | – | –
CCN(CC)C(=O)C1=C(C)N(Cc2ccc(C(C)(C)C)cc2)C(=O)C(CC(=O)NC2CC2)C1 (stereo not given) | – | · | · | – | · | ·
Cc1cc(-c2ccccc2)nc(N/N=C/c2ccccc2)n1 | – | – | – | – | · | –
Cc1ccc2[nH]c(=O)cc(C(=O)OCC(=O)c3ccc(F)cc3)c2c1 | – | – | – | – | 77 | –
NS(=O)(=O)c1ccc2nc(NC(=O)Nc3ccc(F)cc3)sc2c1 | – | 23.2 | – | – | · | –
CCCCN1CC(=O)N2[C@H]3c4ccccc4OC[C@@H]3[C@H](c3ccccc3)[C@]2(C)C1=O | – | – | – | – | · | –
COc1ccc(/C=C2\CCCC3C2=NN(C(=O)c2scnc2C)C3c2ccc(OC)c(OC)c2)cc1OC (stereo not given) | – | 11 | – | – | – | –
O=C(Nc1ccc(Cl)cc1F)c1cc(S(=O)(=O)N2CCCCC2)ccc1F | – | 13 | – | – | – | –
Cc1ccc(C)c(S(=O)(=O)N2CCN(Cc3ccc(O)c4ncccc34)CC2)c1 | – | – | – | – | 76.0 | –
FC(F)(F)c1nc2nc(Cl)c(Cl)nc2n1CCCN1CCOCC1 | – | · | · | – | · | ·
COC(=O)c1c(NC(=O)c2ccco2)sc2c1CCC2 | – | – | – | – | 76 | –
CC(C)(C)NC(=O)CN(C(=O)CNS(=O)(=O)c1ccc(Cl)cc1)c1ccc2c(c1)OCCO2 | – | – | – | – | · | –
CCOC(=O)C1=C(C)N(c2ccc(C)c(C)c2)C(=O)/C1=C\c1ccco1 | – | – | – | – | – | –
COc1ccccc1C=NN=Cc1ccccc1OC | – | – | · | – | · | ·
O=C1C(Cl)=C(NCc2cccnc2)C(=O)c2ccccc21 | – | – | – | 2.9 | · | –
CCc1cccc2c1NC(=O)C2(O)CC(=O)c1cccs1 (stereo not given) | – | – | – | – | – | –
O=C(N/N=C/c1cccc(O)c1)c1cc(-c2ccc3c(c2)OCO3)n[nH]1 | – | 32 | – | – | – | –

From PubChem BioAssay
